In PMC5601358 (Journal of Medicinal Chemistry, 2017):

Columns and labels:
[1] = target: T1, human adenosine A3 receptor (Homo sapiens, UniProt P0DMS8); assay: Radioligand competition association assay with [3H]34; format: binding; settings: for residence time: read-out: RT (residence time)
T1 sequence (P0DMS8 1-318): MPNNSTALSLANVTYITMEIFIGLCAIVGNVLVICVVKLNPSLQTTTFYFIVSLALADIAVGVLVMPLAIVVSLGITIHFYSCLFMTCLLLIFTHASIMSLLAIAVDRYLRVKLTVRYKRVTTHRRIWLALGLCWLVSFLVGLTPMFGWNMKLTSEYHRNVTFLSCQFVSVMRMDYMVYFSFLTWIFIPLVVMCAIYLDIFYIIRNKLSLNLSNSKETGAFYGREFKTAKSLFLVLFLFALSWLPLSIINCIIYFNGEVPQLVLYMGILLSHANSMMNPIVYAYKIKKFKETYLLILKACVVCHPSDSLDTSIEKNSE

[2] = target: T2, hA3R stably expressed on CHO cell membranes (Homo sapiens, UniProt P0DMS8); assay: [35S]GTPγS binding assay, 2-Cl-IB-MECA-stimulated, Schild analysis; format: biochemical; settings: for Mode of antagonism: 2-Cl-IB-MECA concentration-effect curves, antagonist at 30-, 100-, 300-fold Ki; for Schild slope: Coincubation with 2-Cl-IB-MECA 30 min, 25 °C
T2 sequence (P0DMS8 1-318): T1 sequence (P0DMS8 1-318)
Procedure, shortened: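 CHO membranes stably expressing human A3 receptor (15 μg) in 50 mM Tris-HCl, 5 mM MgCl2, 1 mM EDTA, 0.05% BSA, 1 mM DTT, pH 7.4, with 1 μM GDP and 5 μg saponin. Agonist 0.1 nM–10 μM plus ~0.3 nM [35S]GTPγS (final). DMSO ≤0.1%. Basal: untreated membranes; maximum: 10 μM agonist. GF/B filtration, scintillation counting. Curves normalized and combined, n ≥ 3.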

[3] = target: T1, human adenosine A3 receptor; assay: Radioligand displacement assay with [3H]34; format: binding; settings: 25 °C, [3H]34, hA3R stably expressed on CHO cell membranes, n ≥ 3

SMILES	koff [1]	kon [1]	residence time [1]	Mode of antagonism [2]	Schild slope [2]	pKi ± SEM [3]
CCCn1c(=O)c2c(nc3cc(OC)ccn32)n(Cc2ccccc2)c1=O [Compound 1, 1-Benzyl-8-methoxy-3-propyl-1H,3H-pyrido[2,1-f]purine-2,4-dione]	0.00032 s⁻¹	850000 M⁻¹ s⁻¹	52 ± 0.3 min	–	–	–
COc1ccn2c(c1)nc1c2c(=O)n(CC2CC2)c(=O)n1Cc1ccccc1 [Compound 2, 1-Benzyl-3-(cyclopropylmethyl)-8-methoxypyrido[2,1-f]purine-2,4(1H,3H)-dione]	6e-05 s⁻¹	2.8e+06 M⁻¹ s⁻¹	315 ± 105 min	–	–	–
COc1ccn2c(c1)nc1c2c(=O)[nH]c(=O)n1Cc1ccccc1 [Compound 5, 1-Benzyl-8-methoxy-1H,3H-pyrido[2,1-f]purine-2,4-dione]	0.014 s⁻¹	530000 M⁻¹ s⁻¹	2.2 ± 1.4 min	surmountable antagonism	1.0 ± 0.2	–
CCCCCn1c(=O)c2c(nc3cc(OC)ccn32)n(Cc2ccccc2)c1=O [Compound 9, 1-Benzyl-8-methoxy-3-pentyl-1H,3H-pyrido[2,1-f]purine-2,4-dione]	0.0006 s⁻¹	1.1e+06 M⁻¹ s⁻¹	28 ± 2.2 min	–	–	–
CCCCCCn1c(=O)c2c(nc3cc(OC)ccn32)n(Cc2ccccc2)c1=O [Compound 10, 1-Benzyl-3-hexyl-8-methoxypyrido[2,1-f]purine-2,4(1H,3H)-dione]	8.2e-05 s⁻¹	230000 M⁻¹ s⁻¹	213 ± 35 min	–	–	8.6 ± 0.1
CCCCCCCn1c(=O)c2c(nc3cc(OC)ccn32)n(Cc2ccccc2)c1=O [Compound 11, 1-Benzyl-3-heptyl-8-methoxypyrido[2,1-f]purine-2,4(1H,3H)-dione]	6.2e-05 s⁻¹	420000 M⁻¹ s⁻¹	278 ± 45 min	–	–	–
C=CCn1c(=O)c2c(nc3cc(OC)ccn32)n(Cc2ccccc2)c1=O [Compound 12, 3-Allyl-1-benzyl-8-methoxypyrido[2,1-f]purine-2,4(1H,3H)-dione]	–	–	–	–	–	8.3 ± 0.1
COCCn1c(=O)c2c(nc3cc(OC)ccn32)n(Cc2ccccc2)c1=O [Compound 15, 1-Benzyl-8-methoxy-3-(2-methoxyethyl)-1H,3H-pyrido[2,1-f]purine-2,4-dione]	0.00063 s⁻¹	430000 M⁻¹ s⁻¹	27 ± 2.6 min	–	–	7.7 ± 0.2
COc1ccn2c(c1)nc1c2c(=O)n(CC(C)C)c(=O)n1Cc1ccccc1 [Compound 17, 1-Benzyl-3-isobutyl-8-methoxypyrido[2,1-f]purine-2,4(1H,3H)-dione]	0.0002 s⁻¹	780000 M⁻¹ s⁻¹	148 ± 102 min	–	–	–

The remaining lines, values ahead:

koff [1]	kon [1]	residence time [1]	Mode of antagonism [2]	Schild slope [2]	pKi ± SEM [3]	SMILES
0.00011 s⁻¹	550000 M⁻¹ s⁻¹	250 ± 147 min	–	–	–	COc1ccn2c(c1)nc1c2c(=O)n(CC(C)(C)C)c(=O)n1Cc1ccccc1 [Compound 18, 1-Benzyl-8-methoxy-3-(3-neopentyl)-1H,3H-pyrido[2,1-f]purine-2,4-dione]
–	–	–	–	–	9.2 ± 0.04	CCc1ccc(Cn2c(=O)n(CC3CC3)c(=O)c3c2nc2cc(OC)ccn23)cc1 [Compound 26, 3-(Cyclopropylmethyl)-1-(4-ethylbenzyl)-8-methoxypyrido[2,1-f]purine-2,4(1H,3H)-dione]
4.7e-05 s⁻¹	480000 M⁻¹ s⁻¹	376 ± 58 min	insurmountable antagonism	0.9 ± 0.2	–	COc1cccc(Cn2c(=O)n(CC3CC3)c(=O)c3c2nc2cc(OC)ccn23)c1 [Compound 27, 3-(Cyclopropylmethyl)-8-methoxy-1-(3-methoxybenzyl)pyrido[2,1-f]purine-2,4(1H,3H)-dione]
7.8e-05 s⁻¹	480000 M⁻¹ s⁻¹	250 ± 72 min	–	–	–	COc1ccc(Cn2c(=O)n(CC3CC3)c(=O)c3c2nc2cc(OC)ccn23)cc1 [Compound 28, 3-(Cyclopropylmethyl)-8-methoxy-1-(4-methoxybenzyl)pyrido[2,1-f]purine-2,4(1H,3H)-dione]
0.00047 s⁻¹	820000 M⁻¹ s⁻¹	36 ± 5.5 min	–	–	–	COc1ccn2c(c1)nc1c2c(=O)n(CC2CC2)c(=O)n1Cc1cccc(Cl)c1 [Compound 29, 1-(3-Chlorobenzyl)-3-(cyclopropylmethyl)-8-methoxypyrido[2,1-f]purine-2,4(1H,3H)-dione]
0.00082 s⁻¹	3e+06 M⁻¹ s⁻¹	20 ± 0.5 min	–	–	–	COc1ccn2c(c1)nc1c2c(=O)n(CC2CC2)c(=O)n1Cc1ccc(Cl)cc1 [Compound 30, 1-(4-Chlorobenzyl)-3-(cyclopropylmethyl)-8-methoxypyrido[2,1-f]purine-2,4(1H,3H)-dione]
5.3e-05 s⁻¹	100000 M⁻¹ s⁻¹	391 ± 137 min	–	–	–	COc1ccn2c(c1)nc1c2c(=O)n(CC2CC2)c(=O)n1Cc1ccc(Cl)c(Cl)c1 [Compound 31, 3-(Cyclopropylmethyl)-1-(3,4-dichlorobenzyl)-8-methoxypyrido[2,1-f]purine-2,4(1H,3H)-dione]
